The values below come from paper PMC2266580 (The Journal of General Physiology, 2005).

What all share (format): biochemical
Assay [1] deals with T1, Kir6.2/ΔC26/G334R channel (slow burst exit gating patches) (Homo sapiens, UniProt Q14654, G334R).
T1 sequence (Q14654 1-364 G334R limits assumed): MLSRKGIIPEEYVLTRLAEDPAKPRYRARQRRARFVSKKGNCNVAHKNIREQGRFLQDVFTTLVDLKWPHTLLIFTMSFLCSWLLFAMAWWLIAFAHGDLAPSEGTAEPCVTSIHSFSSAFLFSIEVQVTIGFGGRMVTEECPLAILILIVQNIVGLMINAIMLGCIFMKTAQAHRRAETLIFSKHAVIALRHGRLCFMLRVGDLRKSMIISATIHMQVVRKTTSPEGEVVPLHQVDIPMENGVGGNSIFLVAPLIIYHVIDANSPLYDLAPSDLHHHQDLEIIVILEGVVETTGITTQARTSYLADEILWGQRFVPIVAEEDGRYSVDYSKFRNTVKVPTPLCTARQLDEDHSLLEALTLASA
The settings on record: 50 μM protamine. A digest of the protocol:
(§1)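 Channels expressed in Xenopus oocytes: SUR1 plus Kir6.2 for line 1, Kir6.2ΔC26/G334R for line 2. Inside-out patches were held at −80 mV. Pipette contained (mM) 150 KCl, 10 NaCl, 1 CaCl2, 10 EGTA, 10 HEPES, pH 7.4. […] Signals filtered at 4 kHz, sampled at 20 kHz. Half-amplitude event detection, missed-event-corrected duration histogram fits, n = 5, mean ± SEM.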

Assay [2] has as its target wild-type SUR1/Kir6.2 channel (Homo sapiens, UniProt Q14654). As to conditions: 50 μM protamine. The method in brief: as §1
In assay [3] the target is T2, Kir6.2ΔC26 G334 (wild type) channel (Homo sapiens, UniProt Q14654).
T2 sequence (Q14654 1-364 limits assumed): T1 sequence (Q14654 1-364 G334R limits assumed) with R334G
Kind of assay: ATP inhibition of wild-type.

In another assay the target is Kir6.2ΔC26 333K channel. Kind of assay: ATP inhibition of 333K channels, inside-out patch. The settings on record: read-out: Ki,ATP, Xenopus oocytes, without SUR, n = 6.
In another assay the target is Kir6.2ΔC26 334E channel. Description: ATP inhibition of 334E channels, inside-out patch. As to conditions: read-out: Ki,ATP, Xenopus oocytes, without SUR, −80 mV.
For the next assay, the target named is Kir6.2ΔC26 334F channel. Description: ATP inhibition of 334F channels, inside-out patch. As to conditions: read-out: Ki,ATP, Xenopus oocytes, without SUR, −80 mV.
For a further assay, the target named is Kir6.2ΔC26 334A channel. Description: ATP inhibition of 334A channels, inside-out patch. As to conditions: read-out: Ki,ATP, Xenopus oocytes, without SUR, −80 mV.

Changes are numbered by the printed parent chain. Where “and” joins values, the source holds several entries; their conditions need not be identical. Identical values can stand only once.

wild-type SUR1/Kir6.2 channel, sequence (Q14654 whole entry): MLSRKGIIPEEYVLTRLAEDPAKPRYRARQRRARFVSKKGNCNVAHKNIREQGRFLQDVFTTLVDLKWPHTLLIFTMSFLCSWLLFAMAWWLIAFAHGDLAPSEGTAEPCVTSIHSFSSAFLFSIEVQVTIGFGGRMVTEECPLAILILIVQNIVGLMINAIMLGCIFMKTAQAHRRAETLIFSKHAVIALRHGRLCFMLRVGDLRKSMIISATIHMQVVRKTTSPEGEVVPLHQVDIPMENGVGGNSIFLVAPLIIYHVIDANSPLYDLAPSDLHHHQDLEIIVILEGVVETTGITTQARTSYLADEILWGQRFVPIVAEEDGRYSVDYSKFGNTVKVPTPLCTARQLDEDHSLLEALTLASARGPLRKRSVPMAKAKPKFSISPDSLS
wild-type SUR1/Kir6.2 channel, sequence (Q09428 whole entry partner): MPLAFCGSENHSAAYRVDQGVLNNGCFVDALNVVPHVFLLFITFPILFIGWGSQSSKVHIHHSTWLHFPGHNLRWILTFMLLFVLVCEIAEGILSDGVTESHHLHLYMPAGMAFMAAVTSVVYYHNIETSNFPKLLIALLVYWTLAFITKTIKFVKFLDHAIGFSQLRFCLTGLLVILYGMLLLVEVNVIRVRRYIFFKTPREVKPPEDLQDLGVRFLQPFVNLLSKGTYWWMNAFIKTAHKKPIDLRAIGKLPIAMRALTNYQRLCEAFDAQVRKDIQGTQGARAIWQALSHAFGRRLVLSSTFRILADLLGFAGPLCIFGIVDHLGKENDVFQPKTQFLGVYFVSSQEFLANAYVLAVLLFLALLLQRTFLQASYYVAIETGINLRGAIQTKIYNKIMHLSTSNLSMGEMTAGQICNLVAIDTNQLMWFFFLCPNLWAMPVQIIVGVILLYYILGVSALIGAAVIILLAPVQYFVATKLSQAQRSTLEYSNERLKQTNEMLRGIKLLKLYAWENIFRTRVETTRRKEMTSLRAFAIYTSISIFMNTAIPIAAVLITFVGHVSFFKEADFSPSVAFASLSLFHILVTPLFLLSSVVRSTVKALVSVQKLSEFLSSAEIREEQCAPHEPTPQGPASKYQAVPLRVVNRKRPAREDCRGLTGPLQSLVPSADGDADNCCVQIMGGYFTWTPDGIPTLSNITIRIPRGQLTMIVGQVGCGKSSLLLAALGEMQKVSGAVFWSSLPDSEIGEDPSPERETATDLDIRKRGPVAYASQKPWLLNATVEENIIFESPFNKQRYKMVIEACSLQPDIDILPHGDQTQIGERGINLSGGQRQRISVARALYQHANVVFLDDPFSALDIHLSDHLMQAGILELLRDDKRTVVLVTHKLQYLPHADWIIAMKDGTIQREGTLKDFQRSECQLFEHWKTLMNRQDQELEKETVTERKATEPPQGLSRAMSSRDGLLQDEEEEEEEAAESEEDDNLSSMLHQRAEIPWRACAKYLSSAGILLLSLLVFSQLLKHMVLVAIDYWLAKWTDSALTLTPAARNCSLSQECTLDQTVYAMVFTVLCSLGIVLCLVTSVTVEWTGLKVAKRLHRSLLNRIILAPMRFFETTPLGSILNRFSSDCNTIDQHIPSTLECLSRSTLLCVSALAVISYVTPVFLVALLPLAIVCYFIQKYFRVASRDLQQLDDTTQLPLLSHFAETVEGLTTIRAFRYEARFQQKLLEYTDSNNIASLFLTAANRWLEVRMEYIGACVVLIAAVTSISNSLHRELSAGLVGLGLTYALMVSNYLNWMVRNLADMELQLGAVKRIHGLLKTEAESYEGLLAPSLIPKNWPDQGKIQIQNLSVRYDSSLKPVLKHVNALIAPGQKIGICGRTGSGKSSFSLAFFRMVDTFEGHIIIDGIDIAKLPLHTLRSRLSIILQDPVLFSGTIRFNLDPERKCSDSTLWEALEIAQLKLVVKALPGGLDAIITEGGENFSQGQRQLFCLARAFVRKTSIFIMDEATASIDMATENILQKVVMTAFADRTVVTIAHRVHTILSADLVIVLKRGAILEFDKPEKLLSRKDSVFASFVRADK

Take protamine: the “mean open time after protamine” value in assay [1] (absence of ATP, n = 5, before protamine 1.9 ± 0.2 ms) is reported as 1.1 ± 0.2 ms; in assay [2] (absence of ATP, before protamine 2.1 ± 0.2 ms), 1.0 ± 0.2 ms. For the same molecule, the “mean burst time after protamine” value in assay [1] (absence of ATP, n = 5, before protamine 80.3 ± 10.7 ms) is recorded as 2.6 ± 1.8 ms; in assay [2] (absence of ATP, before protamine 48.0 ± 7.4 ms) it was 2.6 ± 0.9 ms. In assay [1] (all 12 patches), the “effect on slowed gating from the burst” value is listed as “fully restore the fast gating from the burst”. Moreover, the “effect on gating from the burst” value in assay [2] (cytoplasmic face, all six patches) is on record as “dramatically speeded gating from the burst”.

The term Ki denotes a dissociation constant, usually derived from enzyme kinetics or from competition with a known ligand. For `Nc1ncnc2c1ncn2[C@@H]1O[C@H](COP(=O)(O)OP(=O)([O-])OP(=O)([O-])O)[C@@H](O)[C@H]1O.[Mg+2]` [ATP], the “inhibition of channel activity” value in assay [3] (10 mM ATP) is “complete inhibition”. For the same molecule, in assay [3] (wild-type channel, αH free variable), the “slope factor αH of Hill fit of ATP inhibition” value is on record as 1.0 ± 0.1. In addition, the Ki on Kir6.2ΔC26 333K channel was 2.2 ± 0.3 mM; at Kir6.2ΔC26 334E channel, 5.9 ± 0.02 mM; on Kir6.2ΔC26 334F channel, 3 mM and 3.1 mM; at Kir6.2ΔC26 334A channel, 2.1 ± 0.05 mM.
